Values after ≈ are worked out from the molar mass of the structure shown. Active and inactive are the calls of the source.
What was measured:
M14 = assay: Cytotoxicity against human M14 cells incubated for 72 hrs by MTT assay; type: functional, cell-based
Outline: (§1)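 Cells kept in RPMI-1640 with 10% FBS plus L-glutamine and HEPES, seeded at 5 × 10^2 to 5 × 10^4 cells/well and left to adhere overnight. Medium was replaced with DMSO stock diluted in medium at eight concentrations, 2−5 wells each. Camptothecin and vehicle served as controls. After 72 h at 37 °C, 5% CO2, viable cells were read by CellTiter 96 AQueous. IC50 came from dose−response curves.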

PC-3 = assay: Cytotoxicity against human PC3 cells incubated for 72 hrs by MTT assay; type: functional, cell-based; outline: as §1
Staphylococcus aureus = assay: Antimicrobial activity against methicillin-resistant Staphylococcus aureus isolate 108 incubated for 24 hrs by broth microdilution method; type: functional
Outline: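 CLSI broth microdilution on clinical MRSA isolate 108. Overnight trypticase soy broth culture diluted 1:100 in cation-adjusted Mueller-Hinton broth, grown at 37 °C to OD600 0.2, diluted 1:100 again to give 10^6 cfu/mL. Compound in DMSO diluted in medium, tested across a concentration series, 3-6 wells each. Vancomycin positive control. Incubated 24 h at 37 °C. MIC = lowest concentration preventing visible growth.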

NCI-H460 [1] = assay: Cytotoxicity against human NCI-H460 cells incubated for 72 hrs by MTT assay; type: functional, cell-based; outline: as §1
NCI-H460 [2] = assay: Induction of membrane disruption in human NCI-H460 cells at 20 uM by LDH release assay; type: functional, cell-based
Outline: (§2)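 NCI-H460 cells were plated at 1 × 10^4 cells/well in RPMI-1640 with 10% fetal calf serum and attached overnight. Compound or DMSO vehicle was added and incubated 24 or 72 h. Supernatant LDH was measured with the CytoTox 96 kit, absorbance at 490 nm, with kit lysis solution as positive control.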

NCI-H460 [3] = assay: Induction of membrane disruption in human NCI-H460 cells at 3 yo 5 fold cytotoxic IC50 level by LDH release assay; type: functional, cell-based; outline: as §2
NCI-H460 [4] = assay: Induction of apoptosis in human NCI-H460 cells assessed as caspase 3/7 activation at 26.1uM; type: functional, cell-based
Outline: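 NCI-H460 cells were plated at 1 × 10^4 cells/well in RPMI-1640 with 10% fetal calf serum and attached overnight. Compound or DMSO vehicle was added and incubated 24 or 72 h. Caspase 3/7 activity was read by Caspase-Glo 3/7 luminescence, with camptothecin 10 μg/mL as positive control. A result counted as active when caspase exceeded background plus two SD of the negative control without LDH release.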

[5] = Homo sapiens, NCI-H460, 72 h, read-out: IC50

| Compound | Activity (M14) | Activity (PC-3) | MIC (Staphylococcus aureus) | IC50 (NCI-H460 [1]; nci-h460) | Activity (NCI-H460 [2]) | MIC (Staphylococcus aureus; isolate 108, 24 h) | IC50 (NCI-H460 [1]; [5]) | Activity (NCI-H460 [3]) | Activity (NCI-H460 [4]) |
| --- | --- | --- | --- | --- | --- | --- | --- | --- | --- |
| O=C(O)C1=C[C@@H](O)[C@@H]2C[C@H]3[C@H](CCC/C=C/C=C/c4ccccc4)[C@H]4C=C[C@@H]1[C@@H]2[C@H]43 | inactive | inactive | inactive | Not Active | inactive | – | – | – | – |
| CCCCCCCC[C@@H]1[C@H]2C=C[C@H]3C(C(=O)O)=C[C@H](O)[C@@H]4C[C@@H]1[C@@H]2[C@H]43 [BEILSCHMIEDIC ACID A] | inactive | inactive | – | – | – | 10 µg/mL (≈ 29 µM) | 6.1 µM | – | – |
| CCCCCCCC[C@@H]1[C@H]2C=C[C@H]3C(C(=O)O)=C[C@@H](O)[C@@H]4C[C@@H]1[C@@H]2[C@H]43 [BEILSCHMIEDIC ACID C] | inactive | inactive | inactive | Not Active | inactive | – | – | – | – |
| O=C(O)C1=C[C@H](O)[C@@H]2C[C@H]3[C@H](CCC/C=C/C=C/c4ccccc4)[C@H]4C=C[C@@H]1[C@@H]2[C@H]43 [BEILSCHMIEDIC ACID I] | inactive | inactive | – | – | – | 12 µg/mL (≈ 29.8 µM) | 5.5 µM | inactive | – |
| O=C(O)C1=C[C@@H](O)[C@@H]2C[C@H]3[C@H](CCCCCc4ccccc4)[C@H]4C=C[C@@H]1[C@@H]2[C@H]43 [BEILSCHMIEDIC ACID K] | inactive | inactive | – | – | – | 11 µg/mL (≈ 29.1 µM) | 5.9 µM | inactive | – |
| O=C(O)C1=C[C@@H](O)[C@@H]2C[C@H]3[C@H](C/C=C/C=C/c4ccccc4)[C@H]4C=C[C@@H]1[C@@H]2[C@H]43 [BEILSCHMIEDIC ACID L] | inactive | inactive | – | – | – | 11 µg/mL (≈ 29.4 µM) | 4.4 µM | inactive | – |
| O=C(O)C1=C[C@@H](O)[C@@H]2C[C@H]3[C@H](CCC/C=C\C=C\c4ccccc4)[C@H]4C=C[C@@H]1[C@@H]2[C@H]43 [BEILSCHMIEDIC ACID M] | inactive | inactive | – | – | – | 12 µg/mL (≈ 29.8 µM) | 8.7 µM | inactive | Active |
| O=C(O)C1=C[C@@H](O)[C@@H]2C[C@H]3[C@H](CCCC4C=CC(c5ccccc5)OO4)[C@H]4C=C[C@@H]1[C@@H]2[C@H]43 (stereo not given in full) [BEILSCHMIEDIC ACID N] | inactive | inactive | – | – | – | 13 µg/mL (≈ 29.9 µM) | 19 µM | – | – |
| O=C(O)C1=C[C@@H](O)[C@@H]2C[C@H]3[C@H](CCCc4ccc(-c5ccccc5)o4)[C@H]4C=C[C@@H]1[C@@H]2[C@H]43 [BEILSCHMIEDIC ACID O] | inactive | inactive | – | Not Active | inactive | 13 µg/mL (≈ 31.2 µM) | – | – | – |
| CC[C@@]1(O)C(=O)OCc2c1cc1n(c2=O)Cc2cc3ccccc3nc2-1 [CAMPTOTHECIN] | – | – | – | – | – | – | 0.003 µM | – | – |
